# From ChEMBL document CHEMBL5376013, “Design, synthesis and biological evaluation of novel morpholinopyrimidine-5-carbonitrile derivatives as dual PI3K/mTOR inhibitors” (RSC Med Chem, 2024)
# Assays:
# Assay type in all cases: functional
# Settings in all cases: read-out: GI
# [1] = tested on: K562; assay: Antitumor activity against human K562 cells assessed as growth inhibition at 10 uM relative to control
# Method in brief: (§1)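 After drug addition, plates were incubated 48 h at 37 °C under 5% CO2. Adherent cells were fixed with cold TCA (10% final, 60 min, 4 °C) and suspension cells with 16% final TCA. Staining used 0.4% SRB in 1% acetic acid, solubilized in 10 mM trizma, read at A515. Percent growth was calculated from time-zero, control and treated absorbances.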
# [2] = tested on: IGROV-1; assay: Antitumor activity against human IGROV-1 cells assessed as growth inhibition at 10 uM relative to control; method in brief: as §1
# [3] = tested on: MDA-MB-435; assay: Antitumor activity against human MDA-MB-435 cells assessed as growth inhibition at 10 uM relative to control; method in brief: as §1
# [4] = tested on: SNB-75; assay: Antitumor activity against human SNB-75 cells assessed as growth inhibition at 10 uM relative to control
# Method in brief: (§2)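 Drug exposure 48 h at 37 °C, 5% CO2. Adherent cells fixed with cold TCA (10% final), suspension cells with TCA (16% final). Stained with 0.4% SRB in 1% acetic acid, dissolved in 10 mM Tris, A515. Growth relative to time-zero and untreated control.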
# [5] = tested on: NCI-H460; assay: Antitumor activity against human NCI-H460 cells assessed as growth inhibition at 10 uM relative to control; method in brief: as §1
# [6] = tested on: LOX IMVI; assay: Antitumor activity against human LOX IMVI cells assessed as growth inhibition at 10 uM relative to control; method in brief: as §1
# [7] = tested on: NCI-H322M; assay: Antitumor activity against human NCI-H322M cells assessed as growth inhibition at 10 uM relative to control; method in brief: as §1
# [8] = tested on: OVCAR-8; assay: Antitumor activity against human OVCAR-8 cells assessed as growth inhibition at 10 uM relative to control; method in brief: as §1
# [9] = tested on: NCI-H226; assay: Antitumor activity against human NCI-H226 cells assessed as growth inhibition at 10 uM relative to control; method in brief: as §1
# [10] = tested on: MDA-MB-231; assay: Antitumor activity against human MDA-MB-231 cells assessed as growth inhibition at 10 uM relative to control; method in brief: as §1
# [11] = tested on: A549; assay: Antitumor activity against human A549 cells assessed as growth inhibition at 10 uM relative to control; method in brief: as §1
# [12] = tested on: HT-29; assay: Antitumor activity against human HT-29 cells assessed as growth inhibition at 10 uM relative to control; method in brief: as §1
# [13] = tested on: SW-620; assay: Antitumor activity against human SW-620 cells assessed as growth inhibition at 10 uM relative to control; method in brief: as §2
# [14] = tested on: MDA-MB-468; assay: Antitumor activity against human MDA-MB-468 cells assessed as growth inhibition at 10 uM relative to control; method in brief: as §1
# [15] = tested on: SK-MEL-28; assay: Antitumor activity against human SK-MEL-28 cells assessed as growth inhibition at 10 uM relative to control; method in brief: as §2
# [16] = tested on: HL-60; assay: Antitumor activity against human HL-60 cells assessed as growth inhibition at 10 uM relative to control; method in brief: as §1
# [17] = tested on: HCT-15; assay: Antitumor activity against human HCT-15 cells assessed as growth inhibition at 10 uM relative to control; method in brief: as §1
# [18] = tested on: Malme-3M; assay: Antitumor activity against human Malme-3M cells assessed as growth inhibition at 10 uM relative to control; method in brief: as §1
# [19] = tested on: BT-549; assay: Antitumor activity against human BT-549 cells assessed as growth inhibition at 10 uM relative to control; method in brief: as §1
# [20] = tested on: SF-539; assay: Antitumor activity against human SF-539 cells assessed as growth inhibition at 10 uM relative to control; method in brief: as §1
# [21] = tested on: COLO 205; assay: Antitumor activity against human COLO 205 cells assessed as growth inhibition at 10 uM relative to control; method in brief: as §1
# [22] = tested on: MOLT-4; assay: Antitumor activity against human MOLT-4 cells assessed as growth inhibition at 10 uM relative to control; method in brief: as §1
# [23] = tested on: HOP-62; assay: Antitumor activity against human HOP-62 cells assessed as growth inhibition at 10 uM relative to control; method in brief: as §1
# [24] = tested on: U-251; assay: Antitumor activity against human U-251 cells assessed as growth inhibition at 10 uM relative to control; method in brief: as §2
# [25] = tested on: RPMI-8226; assay: Antitumor activity against human RPMI-8226 cells assessed as growth inhibition at 10 uM relative to control; method in brief: as §1
# [26] = tested on: RXF 393; assay: Antitumor activity against human RXF 393 cells assessed as growth inhibition at 10 uM relative to control; method in brief: as §1
# [27] = tested on: CAKI-1; assay: Antitumor activity against human CAKI-1 cells assessed as growth inhibition at 10 uM relative to control; method in brief: as §1
# [28] = tested on: OVCAR-3; assay: Antitumor activity against human OVCAR-3 cells assessed as growth inhibition at 10 uM relative to control; method in brief: as §1
# [29] = tested on: SR; assay: Antitumor activity against human SR cells assessed as growth inhibition at 10 uM relative to control; method in brief: as §2
# [30] = tested on: HCT-116; assay: Antitumor activity against human HCT-116 cells assessed as growth inhibition at 10 uM relative to control; method in brief: as §1
# [31] = tested on: SNB-19; assay: Antitumor activity against human SNB-19 cells assessed as growth inhibition at 10 uM relative to control; method in brief: as §2
# [32] = tested on: Hs-578T; assay: Antitumor activity against human Hs-578T cells assessed as growth inhibition at 10 uM relative to control; method in brief: as §1
# [33] = tested on: UO-31; assay: Antitumor activity against human UO-31 cells assessed as growth inhibition at 10 uM relative to control; method in brief: as §2
# [34] = tested on: HCC 2998; assay: Antitumor activity against human HCC 2998 cells assessed as growth inhibition at 10 uM relative to control; method in brief: as §1
# [35] = tested on: MCF7; assay: Antitumor activity against human MCF7 cells assessed as growth inhibition at 10 uM relative to control; method in brief: as §1
# [36] = tested on: SN12C; assay: Antitumor activity against human SN12C cells assessed as growth inhibition at 10 uM relative to control; method in brief: as §2
# [37] = tested on: SK-MEL-2; assay: Antitumor activity against human SK-MEL-2 cells assessed as growth inhibition at 10 uM relative to control; method in brief: as §1
# [38] = tested on: SK-MEL-5; assay: Antitumor activity against human SK-MEL-5 cells assessed as growth inhibition at 10 uM relative to control; method in brief: as §2
# [39] = tested on: NCI-H522; assay: Antitumor activity against human NCI-H522 cells assessed as growth inhibition at 10 uM relative to control; method in brief: as §1
# [40] = tested on: 786-0; assay: Antitumor activity against human 786-0 cells assessed as growth inhibition at 10 uM relative to control; method in brief: as §1
# [41] = tested on: OVCAR-5; assay: Antitumor activity against human OVCAR-5 cells assessed as growth inhibition at 10 uM relative to control; method in brief: as §1
# [42] = tested on: CCRF-CEM; assay: Antitumor activity against human CCRF-CEM cells assessed as growth inhibition at 10 uM relative to control; method in brief: as §1
# [43] = tested on: T47D; assay: Antitumor activity against human T47D cells assessed as growth inhibition at 10 uM relative to control; method in brief: as §2
# [44] = tested on: EKVX; assay: Antitumor activity against human EKVX cells assessed as growth inhibition at 10 uM relative to control; method in brief: as §1
# [45] = tested on: NCI-H23; assay: Antitumor activity against human NCI-H23 cells assessed as growth inhibition at 10 uM relative to control; method in brief: as §1
# [46] = tested on: KM12; assay: Antitumor activity against human KM12 cells assessed as growth inhibition at 10 uM relative to control; method in brief: as §1
smiles,measurement,setting,value
CC1=NN(c2nc(-c3ccc(Cl)cc3)c(C#N)c(N3CCOCC3)n2)C(=O)C1,inhibition of growth at 10 µM,[1],< 1%
same,inhibition of growth at 10 µM,[2],19%
same,inhibition of growth at 10 µM,[3],12.2%
same,inhibition of growth at 10 µM,[4],43.5%
same,inhibition of growth at 10 µM,[5],< 1%
same,inhibition of growth at 10 µM,[6],24.5%
same,inhibition of growth at 10 µM,[7],< 1%
same,inhibition of growth at 10 µM,[8],< 1%
same,inhibition of growth at 10 µM,[9],10.2%
same,inhibition of growth at 10 µM,[10],< 1%
same,inhibition of growth at 10 µM,[11],< 1%
same,inhibition of growth at 10 µM,[12],< 1%
same,inhibition of growth at 10 µM,[13],14.8%
same,inhibition of growth at 10 µM,[14],< 1%
same,inhibition of growth at 10 µM,[15],12.9%
same,inhibition of growth at 10 µM,[16],18.2%
same,inhibition of growth at 10 µM,[17],10.3%
same,inhibition of growth at 10 µM,[18],< 1%
same,inhibition of growth at 10 µM,[19],33.9%
same,inhibition of growth at 10 µM,[20],< 1%
same,inhibition of growth at 10 µM,[21],< 1%
same,inhibition of growth at 10 µM,[22],< 1%
same,inhibition of growth at 10 µM,[23],12.6%
same,inhibition of growth at 10 µM,[24],< 1%
same,inhibition of growth at 10 µM,[25],42.9%
same,inhibition of growth at 10 µM,[26],56.6%
same,inhibition of growth at 10 µM,[27],29.9%
same,inhibition of growth at 10 µM,[28],49.8%
same,inhibition of growth at 10 µM,[29],< 1%
same,inhibition of growth at 10 µM,[30],< 1%
same,inhibition of growth at 10 µM,[31],< 1%
same,inhibition of growth at 10 µM,[32],45.4%
same,inhibition of growth at 10 µM,[33],28.1%
same,inhibition of growth at 10 µM,[34],< 1%
same,inhibition of growth at 10 µM,[35],1%
same,inhibition of growth at 10 µM,[36],112%
same,inhibition of growth at 10 µM,[37],12.9%
same,inhibition of growth at 10 µM,[38],< 1%
same,inhibition of growth at 10 µM,[39],21.1%
same,inhibition of growth at 10 µM,[40],13.4%
same,inhibition of growth at 10 µM,[41],15.2%
same,inhibition of growth at 10 µM,[42],14.1%
same,inhibition of growth at 10 µM,[43],< 1%
same,inhibition of growth at 10 µM,[44],11.2%
same,inhibition of growth at 10 µM,[45],19.3%
same,inhibition of growth at 10 µM,[46],< 1%
